Test system: U2OS
Experiment: Multiplex assay against U2OS
Type: toxicity, cell-based
Details: human
In short: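 Cells stained live at seeding with Hoechst33342, BioTracker Green Microtubule Cytoskeleton Dye, MitoTracker Red and Annexin V Alexa Fluor 680 were imaged on a CQ1 microscope at 37°C and 5% CO2 after compound addition. Their classification by CellPathfinder machine-learning gating ran from Hoechst high-intensity objects versus normal cells, to healthy, pyknosed or fragmented nuclei among normal cells, to mitotic or apoptotic among pyknosed cells. Tubulin, mitochondrial-mass and membrane-permeability phenotypes are per cents of healthy-nucleus cells.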

[1] = 12 h, 1 µM, compound concentration 1 uM, replicate 1
[2] = 12 h, 1 µM, compound concentration 1 uM, replicate 2
[3] = 12 h, 10 µM, compound concentration 10 uM, replicate 1
[4] = 12 h, 10 µM, compound concentration 10 uM, replicate 2
[5] = 24 h, 1 µM, compound concentration 1 uM, replicate 1
[6] = 24 h, 1 µM, compound concentration 1 uM, replicate 2
[7] = 24 h, 10 µM, compound concentration 10 uM, replicate 1
[8] = 24 h, 10 µM, compound concentration 10 uM, replicate 2
[9] = 48 h, 1 µM, compound concentration 1 uM, replicate 1
[10] = 48 h, 1 µM, compound concentration 1 uM, replicate 2
[11] = 48 h, 10 µM, compound concentration 10 uM, replicate 1
[12] = 48 h, 10 µM, compound concentration 10 uM, replicate 2

## Cc1c(CC(=O)O)c2cccnc2n1Cc1ccc(S(C)(=O)=O)cc1C(F)(F)F [FEVIPIPRANT]
[1]
  Population Apoptotic (%): 80%
  Population Fragmented Nuclei (%): 25%
  Population Healthy Nuclei (%): 64%
  Population Hoechst High Intensity Objects (%): 1%
  Population Membrane Permeable-Phenotype (%): 2%
  Population Mitochondria Different-Phenotype (%): 2%
  Population Mitotic Cells (%): 19%
  Population Normal (%): 98%
  Population Pyknosed Nuclei (%): 9%
  Population Tubulin-Different-Phenotype (%): 0%
  Total Cell Count: 224
[2]
  Population Apoptotic (%): 50%
  Population Fragmented Nuclei (%): 22%
  Population Healthy Nuclei (%): 72%
  Population Membrane Permeable-Phenotype (%): 8%
  Population Mitochondria Different-Phenotype (%): 1%
  Population Mitotic Cells (%): 50%
  Population Pyknosed Nuclei (%): 5%
  Population Tubulin-Different-Phenotype (%): 9%
  Total Cell Count: 118
[3]
  Population Apoptotic (%): 90%
  Population Fragmented Nuclei (%): 27%
  Population Healthy Nuclei (%): 65%
  Population Hoechst High Intensity Objects (%): 2%
  Population Membrane Permeable-Phenotype (%): 3%
  Population Mitochondria Different-Phenotype (%): 0%
  Population Mitotic Cells (%): 9%
  Population Normal (%): 97%
  Population Pyknosed Nuclei (%): 7%
  Population Tubulin-Different-Phenotype (%): 1%
  Total Cell Count: 287
[4]
  Population Apoptotic (%): 100%
  Population Fragmented Nuclei (%): 22%
  Population Healthy Nuclei (%): 73%
  Population Hoechst High Intensity Objects (%): 0%
  Population Membrane Permeable-Phenotype (%): 8%
  Population Mitochondria Different-Phenotype (%): 3%
  Population Mitotic Cells (%): 0%
  Population Normal (%): 99%
  Population Pyknosed Nuclei (%): 3%
  Population Tubulin-Different-Phenotype (%): 4%
  Total Cell Count: 116
[5]
  Population Apoptotic (%): 80%
  Population Fragmented Nuclei (%): 20%
  Population Healthy Nuclei (%): 71%
  Population Hoechst High Intensity Objects (%): 2%
  Population Membrane Permeable-Phenotype (%): 1%
  Population Mitochondria Different-Phenotype (%): 3%
  Population Mitotic Cells (%): 20%
  Population Normal (%): 97%
  Population Pyknosed Nuclei (%): 8%
  Population Tubulin-Different-Phenotype (%): 1%
  Total Cell Count: 256
[6]
  Population Apoptotic (%): 66%
  Population Fragmented Nuclei (%): 17%
  Population Healthy Nuclei (%): 74%
  Population Hoechst High Intensity Objects (%): 0%
  Population Membrane Permeable-Phenotype (%): 9%
  Population Mitochondria Different-Phenotype (%): 0%
  Population Mitotic Cells (%): 33%
  Population Normal (%): 100%
  Population Tubulin-Different-Phenotype (%): 10%
  Total Cell Count: 145
[7]
  Population Apoptotic (%): 96%
  Population Fragmented Nuclei (%): 20%
  Population Healthy Nuclei (%): 70%
  Population Hoechst High Intensity Objects (%): 0%
  Population Membrane Permeable-Phenotype (%): 5%
  Population Mitochondria Different-Phenotype (%): 3%
  Population Mitotic Cells (%): 3%
  Population Normal (%): 99%
  Population Pyknosed Nuclei (%): 8%
  Population Tubulin-Different-Phenotype (%): 3%
  Total Cell Count: 326
[8]
  Population Apoptotic (%): 100%
  Population Fragmented Nuclei (%): 12%
  Population Healthy Nuclei (%): 78%
  Population Hoechst High Intensity Objects (%): 1%
  Population Membrane Permeable-Phenotype (%): 8%
  Population Mitochondria Different-Phenotype (%): 2%
  Population Mitotic Cells (%): 0%
  Population Normal (%): 98%
  Total Cell Count: 119
[9]
  Population Apoptotic (%): 65%
  Population Fragmented Nuclei (%): 18%
  Population Healthy Nuclei (%): 71%
  Population Hoechst High Intensity Objects (%): 2%
  Population Membrane Permeable-Phenotype (%): 4%
  Population Mitochondria Different-Phenotype (%): 3%
  Population Mitotic Cells (%): 34%
  Population Normal (%): 97%
  Population Pyknosed Nuclei (%): 10%
  Population Tubulin-Different-Phenotype (%): 2%
  Total Cell Count: 379
[10]
  Population Apoptotic (%): 90%
  Population Fragmented Nuclei (%): 20%
  Population Healthy Nuclei (%): 67%
  Population Membrane Permeable-Phenotype (%): 8%
  Population Mitochondria Different-Phenotype (%): 5%
  Population Mitotic Cells (%): 9%
  Population Pyknosed Nuclei (%): 12%
  Population Tubulin-Different-Phenotype (%): 9%
  Total Cell Count: 187
[11]
  Population Apoptotic (%): 91%
  Population Fragmented Nuclei (%): 17%
  Population Healthy Nuclei (%): 73%
  Population Hoechst High Intensity Objects (%): 1%
  Population Membrane Permeable-Phenotype (%): 4%
  Population Mitochondria Different-Phenotype (%): 3%
  Population Mitotic Cells (%): 8%
  Population Normal (%): 98%
  Population Pyknosed Nuclei (%): 8%
  Population Tubulin-Different-Phenotype (%): 3%
  Total Cell Count: 408
[12]
  Population Apoptotic (%): 100%
  Population Fragmented Nuclei (%): 15%
  Population Healthy Nuclei (%): 76%
  Population Hoechst High Intensity Objects (%): 3%
  Population Membrane Permeable-Phenotype (%): 5%
  Population Mitochondria Different-Phenotype (%): 1%
  Population Mitotic Cells (%): 0%
  Population Normal (%): 96%
  Total Cell Count: 158
